Experimental data reported in ChEMBL document CHEMBL5131563, “Accelerated Identification of Cell Active KRAS Inhibitory Macrocyclic Peptides using Mixture Libraries and Automated Ligand Identification System (ALIS) Technology” (J Med Chem, 2022).
pIC50: −log10 of the molar value. *1 amine or outer side, *2 acyl side, *3 side chain or, on linkers, in order; H or OH if unused. Where a SMILES comes first, the peptide text is derived from it. Bridges are numbered along the chain shown (N, C = ends). [ ]: non-standard residue; d: D form. Phe(3,4,5-F3) = N[C@@H](Cc1cc(F)c(F)c(F)c1)C(=O)O; Pro(trans-3-OAllyl) = C=CCO[C@H]1CCN[C@@H]1C(=O)O; X2 = O=C([C@@H]1[C@H]2CC[C@H](C2)N1[*:1])[*:2]; Pro(3R-Ph) = O=C(O)[C@H]1NCC[C@@H]1c1ccccc1; Ala(4-thiazolyl) = N[C@@H](Cc1cscn1)C(=O)O; Bip = N[C@@H](Cc1ccc(-c2ccccc2)cc1)C(=O)O; X5 = C[C@H]1CCN([*:1])[C@@H]1C(=O)[*:2]; Abu(4-CN) = N#CCC[C@H](N)C(=O)O; Aad = N[C@@H](CCCC(=O)O)C(=O)O; Ahp(2) = CCCCC[C@H](N)C(=O)O; Cba = N[C@@H](CC1CCC1)C(=O)O

Key:
[1] = Stability in human HeLa cell homogenate assessed as half life by LC-MS/MS analysis; assay type: ADME, cell-based
Method in brief: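 HeLa cells suspended at 1 × 10^6 cells/mL, probe-sonicated on ice until homogeneous, stored frozen at –20 °C. Peptides incubated with homogenate (1 × 10^6 cells/mL equivalent); peptide loss over time quantified by LC-MS/MS to derive t1/2.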

GTPase KRas = GTPase KRas (Homo sapiens, UniProt P01116, G12D); assay: Inhibition of recombinant biotinylated KRAS G12D mutant (unknown origin) assessed as inhibition of SOS-catalyzed nucleotide exchange preincubated for 60 mins followed by addition of human SOS protein and unlabeled GTP and measured after 60 mins by TR-FRET analysis
Sequence of GTPase KRas (P01116 whole entry G12D): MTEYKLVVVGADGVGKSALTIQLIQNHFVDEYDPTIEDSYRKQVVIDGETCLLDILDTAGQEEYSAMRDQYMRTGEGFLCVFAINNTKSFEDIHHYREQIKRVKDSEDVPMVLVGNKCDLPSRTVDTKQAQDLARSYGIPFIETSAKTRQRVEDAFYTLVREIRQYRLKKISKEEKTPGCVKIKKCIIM
Method in brief: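 Biotinylated KRAS G12D was treated in EDTA buffer (1 h, RT), then loaded at 90 nM with 900 nM Bodipy-GDP and 15 nM Tb-streptavidin in Mg2+ buffer, HEPES pH 7.5 (6 h, RT). It was used at 1.5 nM assay solution with a 10-point, 3-fold DMSO compound series for 60 min at RT. A solution of 120 nM human SOS plus GTP was added for 60 min. The read-out was TR-FRET at 520/495 nm, normalized to DMSO and saturating-inhibitor controls, with a 4-parameter fit.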

Row | pIC50 (GTPase KRas) | SMILES | half-life [1] [min]
1 | < 4.95 | CC[C@H](C)[C@@H]1NC(=O)[C@H](Cc2ccc(O)cc2)NC(=O)[C@H](CC(C)C)NC(=O)[C@@H]2CCCN2C(=O)[C@@H](NC(=O)[C@H](CCCNC(=N)N)NC(=O)[C@H](CCCNC(=N)N)NC(C)=O)CSSC[C@@H](C(=O)N[C@@H](CCCNC(=N)N)C(=O)N[C@@H](CCCNC(=N)N)C(N)=O)NC(=O)[C@H](C(C)C)NC(=O)[C@@H]2CCCN2C(=O)[C@H](CC(=O)O)NC(=O)[C@H](Cc2cc(F)c(F)c(F)c2)NC(=O)[C@H](Cc2cscn2)NC1=O (Ac-RRCPLYI[Ala(4-thiazolyl)][Phe(3,4,5-F3)]DPVCRR-NH2; disulfide 3-13) | –
2 | 7.62 | CC[C@H](C)[C@@H]1NC(=O)[C@H](Cc2ccc(-c3ccccc3)cc2)NC(=O)[C@H](CC(C)C)NC(=O)[C@@H]2CCCN2C(=O)[C@@H](NC(=O)[C@H](CCCNC(=N)N)NC(=O)[C@H](CCCNC(=N)N)NC(C)=O)CSSC[C@@H](C(=O)N[C@@H](CCCNC(=N)N)C(=O)N[C@@H](CCCNC(=N)N)C(N)=O)NC(=O)[C@H](CCC#N)NC(=O)[C@@H]2CCCN2C(=O)[C@H](CC(=O)O)NC(=O)[C@H](Cc2ccc(O)cc2)NC(=O)[C@H](CO)NC1=O (Ac-RRCPL[Bip]ISYDP[Abu(4-CN)]CRR-NH2; disulfide 3-13) | –
3 | 8.30 | CCCCC[C@@H]1NC(=O)[C@@H]2CCCN2C(=O)[C@H](CC(=O)O)NC(=O)[C@H](Cc2ccc(O)cc2)NC(=O)[C@H](CO)NC(=O)[C@H]([C@@H](C)CC)NC(=O)[C@H](Cc2ccc(-c3ccccc3)cc2)NC(=O)[C@H](CC(C)C)NC(=O)[C@@H]2CCCN2C(=O)[C@@H](NC(=O)[C@H](CCCNC(=N)N)NC(=O)[C@H](CCCNC(=N)N)NC(C)=O)CSSC[C@@H](C(=O)N[C@@H](CCCNC(=N)N)C(=O)N[C@@H](CCCNC(=N)N)C(N)=O)NC1=O (Ac-RRCPL[Bip]ISYDP[Ahp(2)]CRR-NH2; disulfide 3-13) | –
4 | 7.37 | CC[C@H](C)[C@@H]1NC(=O)[C@H](Cc2ccc(-c3ccccc3)cc2)NC(=O)[C@H](CC(C)C)NC(=O)[C@@H]2CCCN2C(=O)[C@@H](NC(=O)[C@H](CCCNC(=N)N)NC(=O)[C@H](CCCNC(=N)N)NC(C)=O)CSSC[C@@H](C(=O)N[C@@H](CCCNC(=N)N)C(=O)N[C@@H](CCCNC(=N)N)C(N)=O)NC(=O)[C@H](CCCC(=O)O)NC(=O)[C@@H]2[C@@H](C)CCN2C(=O)[C@H](CC(=O)O)NC(=O)[C@H](Cc2ccc(O)cc2)NC(=O)[C@H](CO)NC1=O (Ac-RRCPL[Bip]ISYD[X5][Aad]CRR-NH2; disulfide 3-13) | –
5 | 9.00 | CC[C@H](C)[C@@H]1NC(=O)[C@H](Cc2ccc(-c3ccccc3)cc2)NC(=O)[C@H](CC(C)C)NC(=O)[C@@H]2[C@@H](c3ccccc3)CCN2C(=O)[C@@H](NC(=O)[C@H](CCCNC(=N)N)NC(=O)[C@H](CCCNC(=N)N)NC(C)=O)CSSC[C@@H](C(=O)N[C@@H](CCCNC(=N)N)C(=O)N[C@@H](CCCNC(=N)N)C(N)=O)NC(=O)[C@H](C(C)C)NC(=O)[C@@H]2CCCN2C(=O)[C@H](CC(=O)O)NC(=O)[C@H](Cc2ccc(O)cc2)NC(=O)[C@H](CO)NC1=O (Ac-RRC[Pro(3R-Ph)]L[Bip]ISYDPVCRR-NH2; disulfide 3-13) | –
6 | 8.70 | C=CCO[C@H]1CCN2C(=O)[C@@H](NC(=O)[C@H](CCCNC(=N)N)NC(=O)[C@H](CCCNC(=N)N)NC(C)=O)CSSC[C@@H](C(=O)N[C@@H](CCCNC(=N)N)C(=O)N[C@@H](CCCNC(=N)N)C(N)=O)NC(=O)[C@H](C(C)C)NC(=O)[C@@H]3CCCN3C(=O)[C@H](CC(=O)O)NC(=O)[C@H](Cc3ccc(O)cc3)NC(=O)[C@H](CO)NC(=O)[C@H]([C@@H](C)CC)NC(=O)[C@H](Cc3ccc(-c4ccccc4)cc3)NC(=O)[C@H](CC3CCC3)NC(=O)[C@H]12 (Ac-RRC[Pro(trans-3-OAllyl)][Cba][Bip]ISYDPVCRR-NH2; disulfide 3-13) | –
7 | 6.70 | CC[C@H](C)[C@@H]1NC(=O)[C@H](Cc2ccc(-c3ccccc3)cc2)NC(=O)[C@H](CC(C)C)NC(=O)[C@@H]2[C@H]3CC[C@H](C3)N2C(=O)[C@@H](NC(=O)[C@H](CCCNC(=N)N)NC(=O)[C@H](CCCNC(=N)N)NC(C)=O)CSSC[C@@H](C(=O)N[C@@H](CCCNC(=N)N)C(=O)N[C@@H](CCCNC(=N)N)C(N)=O)NC(=O)[C@H](C(C)C)NC(=O)[C@@H]2CCCN2C(=O)[C@H](CC(=O)O)NC(=O)[C@H](Cc2ccc(O)cc2)NC(=O)[C@H](CO)NC1=O (Ac-RRC[X2]L[Bip]ISYDPVCRR-NH2; disulfide 3-13) | –

Further lines, the compound ahead of its results:

Row | SMILES | pIC50 (GTPase KRas) | half-life [1] [min]
8 | CC[C@H](C)[C@@H]1NC(=O)[C@H](Cc2ccc(O)cc2)NC(=O)[C@H](CC(C)C)NC(=O)[C@@H]2CCCN2C(=O)[C@@H](NC(=O)[C@H](CCCNC(=N)N)NC(=O)[C@H](CCCNC(=N)N)NC(C)=O)CSSC[C@@H](C(=O)N[C@@H](CCCNC(=N)N)C(=O)N[C@@H](CCCNC(=N)N)C(N)=O)NC(=O)[C@H](C(C)C)NC(=O)[C@@H]2CCCN2C(=O)[C@H](CC(=O)O)NC(=O)[C@H](Cc2cc(F)c(F)c(F)c2)NC(=O)[C@H](CO)NC1=O | 6.71 | 18
9 | CC[C@H](C)[C@@H]1NC(=O)[C@H](Cc2ccc(O)cc2)NC(=O)[C@H](CC(C)C)NC(=O)[C@@H]2CCCN2C(=O)[C@@H](NC(=O)[C@H](CCCNC(=N)N)NC(=O)[C@H](CCCNC(=N)N)NC(C)=O)CSSC[C@@H](C(=O)N[C@@H](CCCNC(=N)N)C(=O)N[C@@H](CCCNC(=N)N)C(N)=O)NC(=O)[C@H](C(C)C)NC(=O)[C@@H]2CCCN2C(=O)[C@H](CC(=O)O)NC(=O)[C@H](C(c2ccccc2)c2ccccc2)NC(=O)[C@H](CO)NC1=O | 6.60 | 30
10 | CC[C@H](C)[C@@H]1NC(=O)[C@H](Cc2ccc(O)cc2)NC(=O)[C@H](CC(C)C)NC(=O)[C@@H]2CCCN2C(=O)[C@@H](NC(=O)[C@H](CCCNC(=N)N)NC(=O)[C@H](CCCNC(=N)N)NC(C)=O)CSSC[C@@H](C(=O)N[C@@H](CCCNC(=N)N)C(=O)N[C@@H](CCCNC(=N)N)C(N)=O)NC(=O)[C@H](C(C)C)NC(=O)[C@@H]2CCCN2C(=O)[C@H](CC(=O)O)NC(=O)[C@H](CC2CCCCC2)NC(=O)[C@H](CO)NC1=O | 5.83 | 15
11 | CC[C@H](C)[C@@H]1NC(=O)[C@H](Cc2ccc(O)cc2)NC(=O)[C@H](CC(C)C)NC(=O)[C@@H]2CCCN2C(=O)[C@@H](NC(=O)[C@H](CCCNC(=N)N)NC(=O)[C@H](CCCNC(=N)N)NC(C)=O)CSSC[C@@H](C(=O)N[C@@H](CCCNC(=N)N)C(=O)N[C@@H](CCCNC(=N)N)C(N)=O)NC(=O)[C@H](C(C)C)NC(=O)[C@@H]2CCCN2C(=O)[C@H](CC(=O)O)NC(=O)[C@H](Cc2ccc(O)cc2)NC(=O)[C@H](CO)NC1=O (Ac-RRCPLYISYDPVCRR-NH2; disulfide 3-13) | 7.27 | 23
12 | CC[C@H](C)[C@@H]1NC(=O)[C@H](Cc2ccc(-c3ccccc3)cc2)NC(=O)[C@H](CC2CCC2)NC(=O)[C@@H]2[C@@H](c3ccccc3)CCN2C(=O)[C@@H](NC(=O)[C@H](CCCNC(=N)N)NC(=O)[C@H](CCCNC(=N)N)NC(C)=O)CSSC[C@@H](C(=O)N[C@@H](CCCNC(=N)N)C(=O)N[C@@H](CCCNC(=N)N)C(N)=O)NC(=O)[C@H](C(C)C)NC(=O)[C@@H]2CCCN2C(=O)[C@H](CC(=O)O)NC(=O)[C@H](Cc2ccc(O)cc2)NC(=O)[C@H](CO)NC1=O (Ac-RRC[Pro(3R-Ph)][Cba][Bip]ISYDPVCRR-NH2; disulfide 3-13) | 8.15 | –
